Screening results from PubChem.
Runt-SMMHC FRET: inhibitors of RUNX1 Runt–CBFb-SMMHC binding, primary screen, biochemical, FRET, Cerulean-Runt, Venus-CBFb-SMMHC, uHTS; Runt-related transcription factor 1 (Homo sapiens) + Core-binding factor subunit beta …; Cerulean-Runt/Venus-CBFb-SMMHC FRET ratio 530/480, 1 h; inhibition, % at 20 µM; hit rate 0.74% among 220,000;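 active = mean inhibition across duplicate retests at 20 µM reaching about 50%, limit read from the data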;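 also: 0% = DMSO wells and 100% = wells with excess untagged CBFb-SMMHC; inhibitors lower the FRET ratio by blocking Runt binding to CBFb-SMMHC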
Target sequence (Q01196 whole entry, looked up): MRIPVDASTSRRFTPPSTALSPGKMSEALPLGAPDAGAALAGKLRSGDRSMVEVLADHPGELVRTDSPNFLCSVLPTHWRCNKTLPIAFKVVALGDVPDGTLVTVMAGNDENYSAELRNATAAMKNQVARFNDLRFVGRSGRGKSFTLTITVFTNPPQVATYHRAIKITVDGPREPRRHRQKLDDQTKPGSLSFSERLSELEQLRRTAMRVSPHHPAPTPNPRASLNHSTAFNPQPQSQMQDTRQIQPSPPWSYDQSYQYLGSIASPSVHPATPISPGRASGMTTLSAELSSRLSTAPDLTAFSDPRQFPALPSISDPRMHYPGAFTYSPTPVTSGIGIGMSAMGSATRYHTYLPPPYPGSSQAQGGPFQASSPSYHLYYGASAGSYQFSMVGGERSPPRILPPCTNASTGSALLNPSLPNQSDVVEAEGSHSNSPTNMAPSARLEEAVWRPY
Target sequence (Q13951 whole entry, looked up): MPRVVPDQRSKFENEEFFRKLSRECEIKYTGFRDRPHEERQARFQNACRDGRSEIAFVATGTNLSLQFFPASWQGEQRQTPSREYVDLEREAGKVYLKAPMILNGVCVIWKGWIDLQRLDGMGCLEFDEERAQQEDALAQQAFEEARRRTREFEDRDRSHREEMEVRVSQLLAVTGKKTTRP
CaV13 FRET inh: Disruptors of the CACNA1D IQ motif to Ca2+-dependent inactivation inhibitor domain association, primary screening, Förster resonance energy transfer in intact living …; inhibition, % at 12.3 µM; AID 743397; hit rate 0.098% among 340,000; HEK cells, CFP/YFP FRET ICDI-IQ, plate reader, 10 min; percent FRET-ratio fall versus neutral wells;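 active = mean replicate inhibition of at least 30% and at least 1% of replicates passing that level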;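 also: 0% = median of the neutral control wells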
Runt-CBFb FRET: inhibitors of RUNX1 Runt–CBFb binding, primary screen, biochemical, FRET, Cerulean-Runt, Venus-CBFb, uHTS. AID 1496, 2009. Runt-related transcription factor 1 (Homo sapiens) + Core-binding factor subunit beta …. Cerulean-Runt/Venus-CBFb FRET ratio 530/480, 1 h. inhibition, % at 20 µM. hit rate 0.46% among 220,000;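 active = inhibition over about 50% at 20 µM in the single-dose screen, limit read from the data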;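 also: 0% = DMSO wells and 100% = excess unlabeled CBFb competitor control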
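test system = Cerulean-tagged RUNX1 Runt domain (FRET donor) fusion protein | reagent = Venus-CBFb binding partner, 100 nM | incubation = protein complex preformed 1 h, compound exposure 1 h, room temperature, dark | detection = FRET fluorescence | read-out basis = loss of energy transfer signal | controls = 5 µM unlabeled CBFb as full-inhibition high control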
RanGTP-Impb inh: inhibitors of RanGTP-importin-beta interaction, primary screen, biochemical, FRET, CFP-Ran, YFP-importin-beta, homogeneous. inhibition, % (test concentration not listed). hit rate 1.1% among 300,000. cell-free CFP-Ran/YFP-importin-beta FRET ratio;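 active = more than half of the replicate wells show a fall in the fluorescence ratio signal beyond about 16%, limit read from the data, passing the limit was not always enough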;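 also: 0% = DMSO wells and 100% = Ran loaded with GDP instead of GTP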
YIC FRET counter: YIC intramolecular FRET probe signal interference, dose response, counter-screen for RanGTP-importin-beta inhibitor project, biochemical, fluorescence FRET; hit rate 40% among 1,000; IC50, µM; Purified YIC probe, intramolecular FRET ratio YFP/CFP; shares compounds with RanGTP-Impb inh; AID 435026, 2010;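 active = fitted half-maximal inhibitory concentration no more than tenfold above the top dose tested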
The depositor's hits bear a star. A selection: hits, their analogues and other compounds. The true share with any hit is near 1.2%.

Screening COc1ccc(COC(=O)c2ccc(C)c(S(=O)(=O)N3CCOCC3)c2)cc1F returned CaV13 FRET inh -5.9 and RanGTP-Impb inh 0.4.
`O=C(NCCNC(=O)c1ccccc1)c1ccccc1` gave Runt-SMMHC FRET -0.3, CaV13 FRET inh 0.4, Runt-CBFb FRET 1.3 and RanGTP-Impb inh inconclusive.
For COCCCNC(=O)c1ccc(-c2nc3ccccc3nc2-c2ccccc2)cc1 the results were CaV13 FRET inh -4.7 and RanGTP-Impb inh 1.6.
Screening COc1ccc(Cl)cc1C(=O)NNC(=O)CCNC(=O)c1ccccc1 returned CaV13 FRET inh -4.8.
For CCOC(=O)c1c(NC(=O)c2cccc(N3C(=O)CCC3=O)c2)sc2c1CCN(CC)C2 the results were RanGTP-Impb inh 21.0* and YIC FRET counter >50.
Screening O=C(COC(=O)CSCC(=O)N1CCCCC1)Nc1ccc(Cl)cc1 returned Runt-SMMHC FRET 4.4, Runt-CBFb FRET -1.5, RanGTP-Impb inh 28.3* and YIC FRET counter >50.
`COc1ccc(C(=O)Nc2sc3c(c2C#N)CCN(C(C)=O)C3)cc1` gave Runt-SMMHC FRET 61.9*, CaV13 FRET inh 12.8, Runt-CBFb FRET 41.1, RanGTP-Impb inh 42.0* and YIC FRET counter >50.
For O=C(c1cc(COc2ccc(F)cc2Cl)on1)N1CCCC(c2ccccc2)C1 (centres undefined) the results were Runt-SMMHC FRET 2.4, CaV13 FRET inh 2.3, Runt-CBFb FRET -2.6, RanGTP-Impb inh 17.7* and YIC FRET counter >50.
CCCOC(=O)CSC1=C(C#N)C(c2ccccc2OC)C(C#N)C(=O)N1 (centres undefined) was read as Runt-SMMHC FRET 0.7, CaV13 FRET inh -1.0, Runt-CBFb FRET 2.9, RanGTP-Impb inh 25.7* and YIC FRET counter >50.
NC(=O)c1ccccc1OCC(=O)NS(=O)(=O)c1ccc(Cl)cc1 was read as Runt-SMMHC FRET 1.6, CaV13 FRET inh -8.9, Runt-CBFb FRET -0.4 and RanGTP-Impb inh 1.8.
Screening CC(NC(=O)c1cc2c(cc1Cl)N1CCCCCC1=NS2(=O)=O)c1ccc(S(N)(=O)=O)cc1 (centres undefined) returned CaV13 FRET inh -4.3 and RanGTP-Impb inh 3.3.
`CC(=O)N(c1ccc(Cl)cc1)c1c[nH]c2ccccc12` gave Runt-SMMHC FRET 0.7, CaV13 FRET inh -4.8, Runt-CBFb FRET -0.8, RanGTP-Impb inh 26.2* and YIC FRET counter >50.
For COc1ccc(C(=O)Nc2cc(C)on2)cc1 the results were Runt-SMMHC FRET 0.7, CaV13 FRET inh -5.5, Runt-CBFb FRET -0.9 and RanGTP-Impb inh 1.3.
Screening Cc1ccc(S(=O)(=O)c2cc3c(=O)n4cccc(C)c4nc3n(C3CCCCC3)c2=N)cc1 returned RanGTP-Impb inh 33.7* and YIC FRET counter 3.87*.
For Cc1ccc(OCC(=O)Nc2cc(S(=O)(=O)N3CCCCC3)ccc2C)c([N+](=O)[O-])n1 the results were Runt-SMMHC FRET 1.1, CaV13 FRET inh -5.4, Runt-CBFb FRET -3.9 and RanGTP-Impb inh 7.5.
`Cc1cc(NCCN(C)C)n2nc(-c3cccs3)cc2n1` gave Runt-SMMHC FRET 6.9, CaV13 FRET inh -6.9, Runt-CBFb FRET 4.3, RanGTP-Impb inh 17.2* and YIC FRET counter 24.5*.
`O=C(Cn1nnc(-c2ccncc2)n1)NCCc1ccccc1` gave Runt-SMMHC FRET -4.3, CaV13 FRET inh -7.0, Runt-CBFb FRET 0.4, RanGTP-Impb inh 18.2* and YIC FRET counter >50.
`CC1(C)CC(=O)C/C(=N\NC(=O)Cc2ccccc2)C1` gave Runt-SMMHC FRET 1.2, CaV13 FRET inh -2.7, Runt-CBFb FRET 2.9, RanGTP-Impb inh 26.4* and YIC FRET counter >50.
For CC(=O)N1CCc2[nH]c3ccc(C)cc3c2C1 the results were CaV13 FRET inh -6.2 and RanGTP-Impb inh -19.3.
`CCN(CC)CCCN1C(=O)C(O)=C(C(=O)c2cc3ccccc3o2)C1c1ccccn1` (centres undefined) gave Runt-SMMHC FRET 0.3 and Runt-CBFb FRET -1.1.
Screening CCC(=O)Nc1cccc(-n2nnnc2SCC(=O)c2ccc(C)c(C)c2)c1 returned Runt-SMMHC FRET -1.2, CaV13 FRET inh -6.5 and Runt-CBFb FRET 27.4.
Cc1ccc(S(=O)(=O)CCC(=O)N(C)C2CCCCC2)cc1 was read as CaV13 FRET inh -5.4 and RanGTP-Impb inh -2.2.
CCc1nc2ccc(C(=O)NCc3ccc4c(c3)OCO4)cn2c1N(C)Cc1ccc(OC)cc1 was read as CaV13 FRET inh -5.3.
CCCN1CC(O)=C(C#N)C1=O was read as Runt-SMMHC FRET 0.6, Runt-CBFb FRET -0.4, RanGTP-Impb inh 24.0* and YIC FRET counter >50.
Screening Cc1nc(NC(=O)C(C)(C)C)sc1C(=O)Cn1cc(CCCC#N)nn1 returned CaV13 FRET inh -12.2.
`c1ccc(NC2=NCCN2CC2CCCCCC2)cc1` gave CaV13 FRET inh -9.1.
CC1(C)CC(=O)C=C(Nc2ccccc2O)C1 was read as Runt-SMMHC FRET 0.5, CaV13 FRET inh -4.9, Runt-CBFb FRET -0.4, RanGTP-Impb inh 16.3* and YIC FRET counter >50.
Screening Cc1[nH]c2ccccc2c1/C=N/NC(=O)c1ccccc1 returned CaV13 FRET inh -14.2 and RanGTP-Impb inh 0.6.
For Cc1cc2oc(=O)cc(CN3CCC(C)CC3)c2cc1Cl the results were Runt-SMMHC FRET -3.1, Runt-CBFb FRET -3.7 and RanGTP-Impb inh 1.0.
Screening N#C/C(=C(/O)CSc1ccccn1)c1nc2ccccc2s1 returned Runt-SMMHC FRET -0.6, CaV13 FRET inh -63.8, Runt-CBFb FRET 6.6, RanGTP-Impb inh 20.7* and YIC FRET counter >50.
Screening Cc1cccc(/C=N/c2sc3c(c2C(=O)OC(C)(C)C)CCN(C)C3)c1O returned Runt-SMMHC FRET 14.5, CaV13 FRET inh -7.4, Runt-CBFb FRET 31.3 and RanGTP-Impb inh inconclusive.
`CCCCOC(=O)C(C)Sc1n[nH]c(=O)[nH]c1=O` (centres undefined) gave Runt-SMMHC FRET 3.8, CaV13 FRET inh -0.1, Runt-CBFb FRET 0.0 and RanGTP-Impb inh -1.5.
For Cc1cccc(C2=NN(c3ccc(Br)cc3)[C@@H](C(=O)N3CCOC3=O)[C@@H]2c2ccc(F)cc2)c1 the results were Runt-SMMHC FRET 55.6, CaV13 FRET inh -3.7, Runt-CBFb FRET 17.5, RanGTP-Impb inh 18.0* and YIC FRET counter 35.1*.
